Source: PubChem BioAssay
DAGLB inh: diacylglycerol lipase beta (human) inhibition. Q8NCG7. HEK293T DAGLB membrane lysate, EnzChek fluorogenic substrate. inhibition, % at 5.17 µM. 340,000 tested, 0.059% active; in the data active = inhibition above about 34%;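 note: 0% = enzyme with vehicle and 100% = wells lacking enzyme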
SIAE inh: blocks human sialic acid acetylesterase. 370,000 tested, 0.69% active. SIAE FP-Rh probe binding, fluorescence polarization. inhibition, % at 9.66 µM. Q9HAT2;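 active = inhibition above a cutoff: mean of compounds within the control limits plus 3 SD of those, cut at about 17% in these data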;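 note: 0% = plate median of compound wells and 100% = probe without SIAE protein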
Target sequence (Q9HAT2 whole entry, looked up): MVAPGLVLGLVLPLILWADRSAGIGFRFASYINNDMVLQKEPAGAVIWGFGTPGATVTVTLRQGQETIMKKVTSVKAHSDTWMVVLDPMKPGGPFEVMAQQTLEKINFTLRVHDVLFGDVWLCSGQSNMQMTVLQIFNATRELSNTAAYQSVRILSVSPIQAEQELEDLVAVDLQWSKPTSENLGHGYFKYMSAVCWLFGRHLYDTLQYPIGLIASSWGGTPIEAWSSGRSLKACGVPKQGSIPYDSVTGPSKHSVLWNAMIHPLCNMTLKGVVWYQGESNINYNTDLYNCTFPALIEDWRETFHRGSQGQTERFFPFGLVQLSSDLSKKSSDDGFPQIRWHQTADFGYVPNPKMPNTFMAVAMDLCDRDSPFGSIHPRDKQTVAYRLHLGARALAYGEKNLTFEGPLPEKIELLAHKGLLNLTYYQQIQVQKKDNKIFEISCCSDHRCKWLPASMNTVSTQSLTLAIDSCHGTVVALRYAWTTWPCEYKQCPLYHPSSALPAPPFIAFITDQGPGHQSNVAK
HTRA1 inh: inhibitors of human serine peptidase HTRA1. 340,000 tested, 0.5% active. recombinant HTRA1, FP-rhodamine activity-based probe, fluorescence polarization. Q92743. inhibition, % at 5.96 µM; in the data active = inhibition above about 36%;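 note: 0% = enzyme with DMSO and 100% = wells lacking enzyme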
ABHD4 inh: ABHD4 (mouse) inhibition, primary FP screen. purified mABHD4, FP-Rh probe fluorescence polarization. Q8VD66. inhibition, % at 8.92 µM. 370,000 tested, 0.54% active;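 active = inhibition exceeding the mean over every tested compound plus 3 SD, cut at about 30% in these data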;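 note: 0% = plate median of compound wells and 100% = S159A mutant with DMSO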
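System: mouse ABHD4 enzyme, wild type / Medium: HEPES pH 7.0, NaCl, Pluronic buffer / Reagent: FP-Rh activity-based fluorescent probe / Control set: S159A mutant high control, sample median low control / Detection: fluorescence polarization with parallel and perpendicular emission, 525/598 nm / Schedule: 45 min + 60 min at 25 °C / Compound dosing: 8.92 µM, single dose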
TCR-CD3 inh: blocks the human TCR-CD3 interaction; TAMRA-labeled TCR probe fluorescence, biochemical; inhibition, % at 9.4 µM; 360,000 tested, 0.37% active; in the data active = inhibition above about 19%;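 note: recombinant mutant TCR 2C K166C tagged with TAMRA read by polarization; 0% = receptor in buffer alone and 100% = receptor with positive control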
SIAE inh conf: confirmation of human SIAE inhibitors; shares compounds with SIAE inh; SIAE FP-Rh activity-based probe, fluorescence polarization; 2,300 tested, 13% active; inhibition, % at 9.66 µM;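 active = mean inhibition of the replicates above the hit cutoff set in the primary screen, cut at about 17% in these data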;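 note: 0% = SIAE with DMSO and probe and 100% = probe without SIAE; inhibitors lower polarization as more probe stays unbound to SIAE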
Numbers without * were called inactive; · = not tested or not shown. Only some compounds are listed: those with a hit (about 1.6% of all), similar ones and a draw of the others.

SMILES	DAGLB inh	SIAE inh	HTRA1 inh	ABHD4 inh	TCR-CD3 inh	SIAE inh conf
CC(=O)Oc1c2occc2cc2ccc(=O)oc12	1	20*	14	14	0	2
CC1CCN(C(=O)c2[nH]cnc2C(=O)N[C@@H](CCCCNC(=O)OC(C)(C)C)C(=O)OC(C)(C)C)CC1	1	22*	-12	-1	4	-5
CCCC1CCC2(CCCN2CCOC(=O)Nc2ccc(Br)cc2)CC1 (stereo not drawn)	·	0	·	7	·	·
CCN(CC)S(=O)(=O)c1ccc(C(=O)NCCSc2c[nH]c3ccccc23)cc1	2	19*	-11	-8	-1	0
Cc1ccc(N(Cc2ccc(C(=O)NCC3CCCO3)cc2)S(C)(=O)=O)cc1C (stereo not drawn)	-1	20*	-4	-4	7	2
CN(C)c1cccc2c(S(=O)(=O)NC(=O)[C@H]3O[C@@H](n4cnc5c(N)ncnc54)[C@H](O)[C@@H]3O)cccc12	·	56*	·	7	10	53*
O=C(Nc1ccc2ccccc2c1)C1CC2CCC1C2 (stereo not drawn)	·	0	·	-17	·	·
CCCCN(C(=O)c1cc(-c2ccco2)nc2ccccc12)c1c(N)n(CCCC)c(=O)[nH]c1=O	4	5	4	7	18	·
COc1cc(-c2nc(-c3ccccc3)c(-c3ccc(F)cc3)[nH]2)cc2c1OCO2	-1	9	-5	12	0	·
COC(=O)[C@]12C[C@H](CC(=O)N3CCSCC3)C(=O)N(Cc3ccc4c(c3)OCO4)C1=C[C@H](C(C)C)O[C@@H]2C1CC1	·	0	·	-1	·	·
Cc1noc(C)c1-c1ccc(C(=O)Nc2cccc(C(F)(F)F)c2)c2occc12	·	-10	·	-21	10	·
CC(C)C1Nc2ccc(S(N)(=O)=O)cc2C2C=CCC21 (stereo not drawn)	2	9	13	12	0	·
CCOC(=O)c1c(C)nc2sc(C(=O)Nc3ccc(OC)cc3)c(N)c2c1-c1ccc(OC)cc1	-1	-2	-4	-6	3	·
O=C(O)c1cccc(-n2cccc2/C=C2/NC(=O)N(c3cccc(Cl)c3)C2=O)c1	8	0	-6	6	5	·
NNC(=O)c1cccc(S(=O)(=O)Nc2cccc(C(F)(F)F)c2)c1	1	-74	-3	2	1	·
O=C(O)Cn1c(CC(=O)N2CCCC2)nc2ccccc21	2	-2	-2	-2	4	·
CC1CCN(C(=O)c2ncn3c2C(=O)NC[C@@H]3C)CC1	·	-7	·	6	7	·
CC(=O)N1CCN(c2ccc(NCc3ccccc3)cc2)CC1	6	28*	34	29	5	0
CCOC(=O)C(NC(=O)CC)(N1CCc2ccccc2C1)C(F)(F)F (stereo not drawn)	1	20*	0	5	-3	3
Cc1csc(=O)n1CC(=O)OCC(=O)NC(C)c1ccc(F)cc1 (stereo not drawn)	2	19*	5	0	-3	3
COc1cccc(OCCn2cc(/C=N/NC(=O)c3ccncc3)c3ccccc32)c1	-1	31*	1	0	-2	0
O=C(Nc1ccc(N2CCCCC2)cc1)c1ccc([N+](=O)[O-])o1	8	19*	16	11	-7	6
COc1ccc(Nc2ncnc3sc(-c4ccccc4)cc23)cc1OC	1	23*	-14	19	-6	15
COC(=O)c1cccc(OC[C@@H](O)CN2CCC(C(O)(c3ccccc3)c3ccccc3)CC2)c1	·	-5	·	-2	·	·
Nc1c(/C=C2/C=CC(=O)C(O)=C2)c(=O)nc2sc(CC(=O)N3CCCC3)nn12	3	4	10	19	16	·
SMILES	DAGLB inh	SIAE inh	HTRA1 inh	ABHD4 inh	TCR-CD3 inh	SIAE inh conf
COCCCNC(=O)C[C@H]1C[C@@]2(C(=O)OC)C(=C[C@H](COCc3ccccc3)O[C@@H]2C)N(Cc2ccc3c(c2)OCO3)C1=O	·	29*	·	-1	-3	3
CCCCCCC1CC(/C(C)=N\NC(N)=O)OC1=O (stereo not drawn)	1	6	0	1	-7	·
O=C(NCCc1csc(-c2cccnc2)n1)c1ccc(Br)o1	2	18*	-3	-2	6	-1
O=C(CSc1nc(O)c(C2CCCCC2)c(=O)[nH]1)NCC1CCCO1 (stereo not drawn)	1	17*	6	7	-4	6
COc1ccc(N2C(=O)CC(Nc3ccc(C)cc3)C2=O)cc1 (stereo not drawn)	1	10	3	9	-5	·
Cc1ccc(-n2c(SCc3cc(=O)n4ccsc4n3)nnc2-c2cccnc2)c(C)c1	3	17*	8	0	6	-3
COc1ccc(OC)c(S(=O)(=O)N2CCCCC2C(=O)N2CCN(c3ccccc3F)CC2)c1 (stereo not drawn)	·	6	·	6	·	·
COc1cc(C2C3=C(CC(C)(C)CC3=O)NC3=C2C(=O)c2ccccc23)ccc1O (stereo not drawn)	10	16	18	19	7	·
CCOc1ccccc1OCCC(=O)NNC(=O)Cn1nc(C)cc1C	2	17*	3	6	1	4
COC(=O)[C@]12C[C@H](CC(=O)N3CCN(C(=O)C4CC4)CC3)C(=O)N(CCc3ccc(OC)c(OC)c3)C1=C[C@H](C1CCCC1)O[C@@H]2C	·	2	·	0	·	·
O=Cc1ccc(-c2cccs2)s1	-2	-5	1	-8	2	·
O=C(N/N=C/c1ccoc1)c1cc(Br)ccc1O	10	19*	10	7	17	8
O=C(Nc1ccncc1)C1CCN(S(=O)(=O)c2cccc(C(F)(F)F)c2)CC1	4	18*	11	4	4	0
Cc1[nH]n(-c2ccc(Br)cc2)c(=O)c1/C=N/NC(=O)c1ccccc1	1	17*	14	8	4	2
Fc1ccc2nc(Nc3nc4cc5c(cc4s3)OCO5)sc2c1	1	25*	0	7	-3	8
C#CCN1CC(N(C)CCOC(=O)CCCc2ccccc2)CS1(=O)=O (stereo not drawn)	·	4	·	5	·	·
CCCCCOc1ccc(/C=c2\sc3nc(=O)c(-c4ccccc4)nn3c2=O)cc1OC	6	1	-11	-2	1	·
O=C(c1ccc(C#Cc2ccccc2)cc1)N1CCC(O)CC1	·	0	·	-3	·	·
c1ccc2c(c1)CCN(c1nc3ccccc3n3cnnc13)C2	-5	18*	-21	-3	2	-7
CC(C)(C)OC(=O)N1CCN(C(=O)Nc2ccc3c(c2)OCCO3)CC1	2	18*	2	-2	-5	1
Nc1ncnc2c1ncn2[C@@H]1O[C@H](C(=O)N[C@@H](CCc2ccccc2)C(=O)N2CCN(CC(=O)N3CCCC3)CC2)[C@@H](O)[C@H]1O	·	29*	·	6	-1	121*
C/C(=N\O)c1cc(Cl)cc(Cl)c1O	-4	25*	1	7	-4	30*
Nc1c(C(=O)Nc2ccccc2)sc2nc(-c3ccco3)ccc12	3	30*	-7	8	6	5
O=C(Nc1ccc(F)cc1)OCc1cn(Cc2ccccc2C(F)(F)F)nn1	·	-2	·	-5	·	·
Fc1ccc2nc(-c3ccc(CN4CCC(c5nc6ccccc6[nH]5)CC4)cc3)c(-c3ccccc3)nc2c1	·	-2	·	-4	-12	·
